Experimental data pooled from the literature.
Each line is one published result; the experiments were not run side by side.
Target: Cyclin-dependent kinase 18 (CDK18, Homo sapiens, UniProt Q07002)

SMILES | observed | technique | concentration | remaining binding
C[C@H](c1cccc(C#N)c1)n1cc(Cl)cc(C(N)=O)c1=N | cell-free assay | competition with immobilised ligand | 1 µM | 100%
O=C(c1ccc(Nc2nccc(-c3cc4ccccc4s3)n2)cc1)N1CCC(N2CCCC2)CC1 | binding | competition with immobilised ligand | 1 µM | 100%
O=c1nc(-c2ccccn2)sc2ccccc12 | binding | competition with immobilised ligand | 1 µM | 94%
Nc1ncc2c(n1)-c1c([nH]c3ccc(C#CC4CC4)cc13)CCCC2 | binding | competition with immobilised ligand | 1 µM | 100%
COc1ncc2cc3ccccc3nc2c1C#N | cell-free assay | competition with immobilised ligand | 5 µM | 90%
CC1CCCN1c1nccc(-c2cnn3ncccc23)n1 (stereo not shown) | binding |  | 1 µM | 100%
CN(C)C(=O)Cn1cc(-c2nc(C3(c4ccc(-c5cnc(N)nc5)cc4)CC3)no2)cn1 | cell-free assay | competition with immobilised ligand | 1 µM | 83%
c1cnn2ncc(-c3ccnc(N4CCC45COC5)n3)c2c1 | binding |  | 1 µM | 98%
C=CC(=O)N1CCC(C(=O)NCC(=O)N2CCN(c3nc(-c4cnc(N)nc4C(F)F)nc(N4CCOCC4)n3)CC2)CC1 | binding | competition with immobilised ligand | 1 µM | 95%
CN1CCN(c2ccc(Nc3nccc(-c4cccc([N+](=O)[O-])c4)n3)cc2C(F)(F)F)CC1 | binding |  | 10 µM | 56%
C[C@H]1CCN(c2nccc(-c3cnn4ncccc34)n2)C1 | binding |  | 1 µM | 100%
CCOC(=O)c1cc2cc(-c3cc(C(=O)NCc4ccc(C(=O)O)cc4)nn3C)ccc2[nH]1 | cell-free assay | competition with immobilised ligand | 0.1 µM | 100%
O=C(c1ccc(Nc2ncc(Cl)c(-c3ccc(Cl)s3)n2)cc1)N1CCC(N2CCCC2)CC1 | binding | competition with immobilised ligand | 1 µM | 43%
CN(c1ccnc(CNc2nc(Nc3ccc4c(c3)CC(=O)N4)ncc2C(F)(F)F)n1)S(C)(=O)=O | cell-free assay | competition with immobilised ligand | 1 µM | 100%
Cc1cnn2ncc(-c3ccnc(N(C)C)n3)c2c1 | binding |  | 1 µM | 100%
c1cncc(-c2cccc(Nc3nccc(NC4CCCCC4)n3)c2)c1 | binding | competition with immobilised ligand | 10 µM | 100%
O=C(Nc1c[nH]nc1C(=O)NC1CCNCC1)c1cc(F)cc(F)c1 | binding | competition with immobilised ligand | 1 µM | 78%
COc1cnc(Nc2cccc(S(N)(=O)=O)c2)nc1N1CCN(c2ccccc2)C(=O)C1 | binding | competition with immobilised ligand | 1 µM | 100%
N[C@H]1CCN(c2nccc(-c3cnn4ncccc34)n2)C1 | binding |  | 1 µM | 100%
CN(C)c1ncnc(-c2ccc3nc(Nc4cc(CN5CCN(C(=O)CC(F)(F)F)CC5)ccn4)[nH]c3c2)c1Cl | cell-free assay | competition with immobilised ligand | 1 µM | 100%
O=C(c1ccc(Nc2ncc(Cl)c(-c3cc4ccccc4s3)n2)cc1)N1CCC(N2CCCC2)CC1 | binding | competition with immobilised ligand | 1 µM | 64%
F[C@@H]1CCN(c2nccc(-c3cnn4ncccc34)n2)C1 | binding |  | 1 µM | 86%
